Reference: ChEMBL document CHEMBL1914438, “Synthesis and biological activity of novel N-cycloalkyl-(cycloalkylaryl)-2-[(3-R-2-oxo-2H-[1,2,4]triazino[2,3-c]quinazoline-6-yl)thio]acetamides” (2011)
Activity calls are given as the source filed them. The rule behind the calls is not given here.

Columns and labels:
[1] = tested on: Yamadazyma tenuis; assay: Antifungal activity against Candida tenuis at 1 to 5 mg/mL after 48 to 72 hrs by stiff-plate agar-diffusion method; format: functional, organism-based
In short: (§1)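 Fungal plates run by stiff-plate agar diffusion, substances applied to grooves at 5 mg/mL; 10^9 c.f.u./mL cells; incubation 48–72 h at 28–30 °C. Inhibition zone diameter scored (11–15 mm not sensitive, 16–25 mm sensitive, >25 mm highly sensitive). Nystatin standard; experiments done three times.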

[2] = tested on: CAKI-1; assay: Cytotoxicity against human Caki1 cells assessed as cell growth at 10^-5 M after 48 hrs by SRB assay; format: functional; settings: CAKI-1, 48 h, read-out: Activity
In short: (§2)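 NCI 60-cell-line one-dose primary screen: cells inoculated and preincubated 24–48 h, then test agent added at a single 10^-5 M concentration for a further 48 h. Endpoint is sulforhodamine B protein staining read spectrophotometrically. Reported as percent growth relative to untreated control cells.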

[3] = tested on: Photobacterium leiognathi; assay: Antibacterial activity against Photobacterium leiognathi Sh1 assessed as inhibition of bacterial luminescence at 0.025 mg/mL after 10 mins by bioluminometry-based chronic action test; format: functional; design: scale not given: the % may be the effect or the level left
In short: (§3)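 Chronic (growth plus luminescence) test with P. leiognathi Sh1 at 10^5 cells/mL in chloride solution, compounds added in DMSO. After 10 min at 25 °C, growth medium added at 1:50 and the mix incubated 16–18 h at 30 °C. Luminescence then measured by bioluminometer as % of untreated control. Tetracycline reference.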

[4] = tested on: SNB-75; assay: Cytotoxicity against human SNB75 cells assessed as cell growth at 10^-5 M after 48 hrs by SRB assay; format: functional; settings: SNB-75, 48 h, read-out: Activity
In short: (§4)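 NCI human tumor cell line panel from nine cancer types. Each line was inoculated and preincubated 24–48 h, then exposed to a single concentration (10^-5 M) for 48 h. Growth was read by sulforhodamine B protein staining, measured spectrophotometrically. Value reported as percent growth of treated cells relative to untreated controls.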

[5] = tested on: UO-31; assay: Cytotoxicity against human UO31 cells assessed as cell growth at 10^-5 M after 48 hrs by SRB assay; format: functional; settings: UO-31, 48 h, read-out: Activity; in short: as §4
[6] = tested on: Photobacterium leiognathi; assay: Antibacterial activity against Photobacterium leiognathi Sh1 assessed as inhibition of bacterial luminescence at 0.25 mg/mL after 10 mins by bioluminometry-based acute action test; format: functional; design: scale not given: the % may be the effect or the level left
In short: (§5)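 Marine P. leiognathi Sh1 (Azov Sea shrimp isolate) diluted in chloride solution to 10^5 cells/mL; compounds suspended in DMSO mixed with 1 mL bacterial suspension. Acute test: 10 min at 25 °C, then bioluminescence measured by bioluminometer as % of compound-free control. Tetracycline reference.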

[7] = tested on: Photobacterium leiognathi; assay: Antibacterial activity against Photobacterium leiognathi Sh1 assessed as inhibition of bacterial luminescence at 0.025 mg/mL after 10 mins by bioluminometry-based acute action test; format: functional; design: scale not given: the % may be the effect or the level left; in short: as §5
[8] = tested on: PC-3; assay: Cytotoxicity against human PC3 cells assessed as cell growth at 10^-5 M after 48 hrs by SRB assay; format: functional; settings: PC-3, 48 h, read-out: Activity; in short: as §4
[9] = tested on: CCRF-CEM; assay: Cytotoxicity against human CCRF-CEM cells assessed as cell growth at 10^-5 M after 48 hrs by SRB assay; format: functional; settings: read-out: Activity; in short: as §2
[10] = tested on: Aspergillus niger; assay: Antifungal activity against Aspergillus niger at 1 to 5 mg/mL after 48 to 72 hrs by stiff-plate agar-diffusion method; format: functional, organism-based; in short: as §1
[11] = tested on: Mycobacterium; assay: Antibacterial activity against Mycobacterium luteum at 1 to 5 mg/mL after 24 hrs by stiff-plate agar-diffusion method; format: functional, organism-based
In short: (§6)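 Agar diffusion (stiff plate) with test substances at 5 mg/mL in grooves, allowed to diffuse into nutrient agar; inoculum 10^9 c.f.u./mL; bacteria incubated 24 h at 35 °C. Read-out: inhibition zone diameter (not sensitive 11–15 mm, sensitive 16–25 mm, highly sensitive >25 mm). Vancomycin and oxacillin as standards; three repeats.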

[12] = tested on: Staphylococcus aureus; assay: Antibacterial activity against Staphylococcus aureus at 1 to 5 mg/mL after 24 hrs by stiff-plate agar-diffusion method; format: functional, organism-based; in short: as §6
[13] = tested on: Photobacterium leiognathi; assay: Antibacterial activity against Photobacterium leiognathi Sh1 assessed as inhibition of bacterial luminescence at 0.1 mg/mL after 10 mins by bioluminometry-based chronic action test; format: functional; design: scale not given: the % may be the effect or the level left; in short: as §3
[14] = tested on: Photobacterium leiognathi; assay: Antibacterial activity against Photobacterium leiognathi Sh1 assessed as inhibition of bacterial luminescence at 0.1 mg/mL after 10 mins by bioluminometry-based acute action test; format: functional; design: scale not given: the % may be the effect or the level left; in short: as §5
[15] = tested on: Escherichia coli; assay: Antibacterial activity against Escherichia coli at 1 to 5 mg/mL after 24 hrs by stiff-plate agar-diffusion method; format: functional, organism-based; in short: as §6
[16] = tested on: Photobacterium leiognathi; assay: Antibacterial activity against Photobacterium leiognathi Sh1 assessed as inhibition of bacterial luminescence at 0.25 mg/mL after 10 mins by bioluminometry-based chronic action test; format: functional; design: scale not given: the % may be the effect or the level left; in short: as §3
[17] = tested on: Photobacterium leiognathi; assay: Antibacterial activity against Photobacterium leiognathi Sh1 at 0.1 to 0.25 ug/mL; format: functional, organism-based
[18] = tested on: Mycobacterium; assay: Antibacterial activity against Mycobacterium luteum assessed as zone of inhibition at 0.01 mg/mL after 24 hrs by stiff-plate agar-diffusion method; format: functional
In short: (§7)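 Stiff-plate agar diffusion. Inoculum 10^9 c.f.u./mL. Compounds were streaked across grooves in the agar nutrient plate and left to diffuse. Plates were incubated 24 h at 35 °C. Read-out was inhibition zone diameter: 11–15 mm not sensitive, 16–25 mm sensitive, >25 mm highly sensitive. Vancomycin and oxacillin were the standards. Three repeats.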

[19] = tested on: Staphylococcus aureus; assay: Antibacterial activity against Staphylococcus aureus assessed as zone of inhibition at 0.01 mg/mL after 24 hrs by stiff-plate agar-diffusion method; format: functional; in short: as §7
[20] = tested on: Aspergillus niger; assay: Antifungal activity against Aspergillus niger assessed as zone of inhibition at 0.01 mg/mL after 48 to 72 hrs by stiff-plate agar-diffusion method; format: functional
In short: (§8)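 Fungi were tested by stiff-plate agar diffusion from a 10^9 c.f.u./mL inoculum. Compounds were placed in agar grooves and allowed to diffuse. Incubation was 48–72 h at 28–30 °C. Inhibition zone diameter was scored as not sensitive (11–15 mm), sensitive (16–25 mm) or highly sensitive (>25 mm). Nystatin was the standard. Experiments were done in triplicate.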

[21] = tested on: Yamadazyma tenuis; assay: Antifungal activity against Candida tenuis assessed as zone of inhibition at 0.01 mg/mL after 48 to 72 hrs by stiff-plate agar-diffusion method; format: functional; in short: as §8
[22] = tested on: Escherichia coli; assay: Antibacterial activity against Escherichia coli assessed as zone of inhibition at 0.01 mg/mL after 24 hrs by stiff-plate agar-diffusion method; format: functional; in short: as §7
[23] = tested on: Aspergillus niger; assay: Antifungal activity against Aspergillus niger assessed as zone of inhibition at 0.1 mg/mL after 48 to 72 hrs by stiff-plate agar-diffusion method; format: functional; settings: read-out: DIZ
[24] = tested on: Aspergillus niger; assay: Antifungal activity against Aspergillus niger assessed as zone of inhibition of late spore formation at 0.5 mg/mL after 48 to 72 hrs by stiff-plate agar-diffusion method; format: functional; settings: read-out: DIZ
[25] = tested on: Staphylococcus aureus; assay: Antibacterial activity against Staphylococcus aureus assessed as zone of inhibition at 0.1 mg/mL after 24 hrs by stiff-plate agar-diffusion method; format: functional; settings: read-out: DIZ
[26] = tested on: Yamadazyma tenuis; assay: Antifungal activity against Candida tenuis assessed as zone of inhibition at 0.5 mg/mL after 48 to 72 hrs by stiff-plate agar-diffusion method; format: functional; settings: read-out: DIZ
[27] = tested on: Yamadazyma tenuis; assay: Antifungal activity against Candida tenuis assessed as zone of inhibition at 0.1 mg/mL after 48 to 72 hrs by stiff-plate agar-diffusion method; format: functional; settings: read-out: DIZ
[28] = tested on: Escherichia coli; assay: Antibacterial activity against Escherichia coli assessed as zone of inhibition at 0.1 mg/mL after 24 hrs by stiff-plate agar-diffusion method; format: functional; settings: read-out: DIZ
[29] = tested on: Escherichia coli; assay: Antibacterial activity against Escherichia coli assessed as zone of inhibition at 0.5 mg/mL after 24 hrs by stiff-plate agar-diffusion method; format: functional; settings: read-out: DIZ
[30] = tested on: Staphylococcus aureus; assay: Antibacterial activity against Staphylococcus aureus assessed as zone of inhibition at 0.5 mg/mL after 24 hrs by stiff-plate agar-diffusion method; format: functional; settings: read-out: DIZ
[31] = tested on: Mycobacterium; assay: Antibacterial activity against Mycobacterium luteum assessed as zone of inhibition at 0.5 mg/mL after 24 hrs by stiff-plate agar-diffusion method; format: functional; settings: read-out: DIZ
[32] = tested on: Mycobacterium; assay: Antibacterial activity against Mycobacterium luteum assessed as zone of inhibition at 0.1 mg/mL after 24 hrs by stiff-plate agar-diffusion method; format: functional; settings: read-out: DIZ
[33] = in the assay text read “after 16 to 18 hrs” for “after 10 mins”

| Compound | Activity [1] | Activity [6] | Activity [7] | Activity [10] | Activity [11] | Activity [12] | Activity [14] | Activity [15] | Activity [3] | Activity [13] | Activity [16] | further results |
| --- | --- | --- | --- | --- | --- | --- | --- | --- | --- | --- | --- | --- |
| Cc1nn2c(SCC(=O)O)nc3ccccc3c2nc1=O | inactive | 0% | 66.7% | inactive | inactive | inactive | 0% | inactive |  |  |  | growth at 10 µM [2]: 96%; Activity [3, 33]: 36.4%; growth at 10 µM [4]: 83.5%; growth at 10 µM [5]: 87.1%; growth at 10 µM [8]: 84.5%; growth at 10 µM [9]: 93.3%; Activity [13, 33]: 61.5%; Activity [16, 33]: 0% |
| CCC1C2CCC(C2)C1NC(=O)CSc1nc2ccccc2c2nc(=O)c(C)nn12 (centres undefined) | inactive | 62.5% | 91.67% | inactive | inactive | inactive | 104.17% | inactive |  |  |  | Activity [3, 33]: 90.28%; Activity [13, 33]: 93.06%; Activity [16, 33]: 86.11% |
| O=C(CSc1nc2ccccc2c2nc(=O)c(-c3ccccc3)nn12)NC12CC3CC(CC(C3)C1)C2 | inactive | 56.52% | 86.96% | inactive | inactive | inactive | 80.43% | inactive | 97.14% | 85.71% | 78.57% |  |
| Cc1n[nH]c(-c2ccccc2N)nc1=O |  |  |  |  |  |  |  |  |  |  |  | Activity [17]: Active |
| Cc1onc(-c2ccccc2)c1C(=O)N[C@@H]1C(=O)N2[C@@H]1SC(C)(C)[C@@H]2C(=O)O [OXACILLIN] |  |  |  |  |  |  |  |  |  |  |  | zone of inhibition at 10 µg/mL ([18]; read-out: DIZ): 0 mm; zone of inhibition at 10 µg/mL ([19]; read-out: DIZ): 21 mm; zone of inhibition at 10 µg/mL ([20]; read-out: DIZ): 0 mm; zone of inhibition at 10 µg/mL ([21]; read-out: DIZ): 0 mm; zone of inhibition at 10 µg/mL ([22]; read-out: DIZ): 0 mm |
| CN(C)[C@@H]1C(O)=C(C(N)=O)C(=O)[C@@]2(O)C(O)=C3C(=O)c4c(O)cccc4[C@@](C)(O)[C@H]3C[C@@H]12 [TETRACYCLINE] |  | 0% | 80.7% |  |  |  | 9.1% |  |  |  |  | Activity [3, 33]: 0%; Activity [13, 33]: 0%; Activity [16, 33]: 0% |
| Cc1nn2c(SCC(=O)Nc3ccc(C45CC6CC(CC(C6)C4)C5)cc3)nc3ccccc3c2nc1=O |  | 32.86% | 90% |  |  |  | 65.71% |  | 86.96% | 94.57% | 50% | zone of inhibition at 100 µg/mL [23]: 0 mm; zone of inhibition at 500 µg/mL [24]: 21 mm; zone of inhibition at 100 µg/mL [25]: 0 mm; zone of inhibition at 500 µg/mL [26]: 0 mm; zone of inhibition at 100 µg/mL [27]: 0 mm; zone of inhibition at 100 µg/mL [28]: 0 mm; zone of inhibition at 500 µg/mL [29]: 0 mm; zone of inhibition at 500 µg/mL [30]: 0 mm; zone of inhibition at 500 µg/mL [31]: 0 mm; zone of inhibition at 100 µg/mL [32]: 0 mm |
| NYSTATIN |  |  |  |  |  |  |  |  |  |  |  | inhibition zone (IZ) [18]: 15 mm; inhibition zone (IZ) [19]: 11 mm; inhibition zone (IZ) [20]: 25 mm; inhibition zone (IZ) [21]: 24 mm; inhibition zone (IZ) [22]: 0 mm |
| O=C(CSc1nc2ccccc2c2nc(=O)c(-c3ccccc3)nn12)Nc1ccc(C23CC4CC(CC(C4)C2)C3)cc1 | inactive | 54.41% | 102.94% | inactive | inactive | inactive | 80.88% | inactive | 118.75% | 111.25% | 66.25% |  |
| Cc1nn2c(SCC(=O)NC34CC5CC(CC(C5)C3)C4)nc3ccccc3c2nc1=O | inactive | 0% | 36% | inactive | inactive | inactive | 0% | inactive | 25% | 1.88% | 0% |  |
| Cc1ccc(-c2nn3c(SCC(=O)Nc4ccc(C56CC7CC(CC(C7)C5)C6)cc4)nc4ccccc4c3nc2=O)cc1 | inactive | 50% | 84.62% | inactive | inactive | inactive | 96.15% | inactive | 170% | 140% | 16% |  |
